Converted amounts (≈) assume the structure as drawn.
Assays:
[1] = Kinetic solubility of compound at pH 6.8 by shake flask method; format: physicochemical; conditions: buffer, read-out: Kinetic_solubility
[2] = Clearance in Sprague-Dawley rat at 1 mg/kg, iv relative to hepatic blood flow; format: ADME, organism-based; conditions: in vivo
[3] = Protein binding in human plasma assessed as unbound fraction at 2 uM by rapid equilibrium dialysis method; format: ADME, cell-free
Outline: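 Unbound fraction in human plasma determined by rapid equilibrium dialysis at 2 µM compound.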

[4] = Kinetic solubility of compound at pH 1.5 by shake flask method; format: physicochemical; conditions: buffer, read-out: Kinetic_solubility
[5] = Half life in rat at 1 mg/kg, iv; format: ADME, organism-based; conditions: in vivo
[6] = Clearance in rat at 1 mg/kg, iv relative to hepatic blood flow; format: ADME, organism-based; conditions: in vivo
[7] = AUC in dog at 5 mg/kg, po; format: ADME, organism-based, Canis lupus familiaris; set-up: dose 5 mg/kg; conditions: in vivo
[8] = Clearance in dog at 1 mg/kg, iv; format: ADME, organism-based, Canis lupus familiaris; conditions: in vivo
[9] = Volume of distribution at steady state in dog at 1 mg/kg, iv; format: ADME, organism-based, Canis lupus familiaris; conditions: in vivo, read-out: Vdss
Outline: (§1)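 Intravenous dosing at 1 mg/kg; vehicle 70:30 PEG-400:H2O solution.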

[10] = AUC in cynomolgus monkey at 5 mg/kg, po; format: ADME, organism-based, Macaca fascicularis; set-up: dose 5 mg/kg; conditions: in vivo
[11] = Oral bioavailability in cynomolgus monkey at 5 mg/kg; format: ADME, organism-based, Macaca fascicularis; conditions: in vivo
[12] = Clearance in cynomolgus monkey at 1 mg/kg, iv; format: ADME, organism-based, Macaca fascicularis; conditions: in vivo
[13] = Half life in cynomolgus monkey at 1 mg/kg, iv; format: ADME, organism-based, Macaca fascicularis; conditions: in vivo
[14] = Volume of distribution at steady state in cynomolgus monkey at 1 mg/kg, iv; format: ADME, organism-based, Macaca fascicularis; conditions: in vivo, read-out: Vdss; outline: as §1
[15] = target: T1, Cytochrome P450 1A2 (Homo sapiens, UniProt P05177); experiment: Inhibition of CYP1A2 in human liver microsomes using phenacetin as substrate measured after 15 mins in presence of NADPH by LC-MS/MS analysis; format: ADME
T1 sequence (P05177 whole entry): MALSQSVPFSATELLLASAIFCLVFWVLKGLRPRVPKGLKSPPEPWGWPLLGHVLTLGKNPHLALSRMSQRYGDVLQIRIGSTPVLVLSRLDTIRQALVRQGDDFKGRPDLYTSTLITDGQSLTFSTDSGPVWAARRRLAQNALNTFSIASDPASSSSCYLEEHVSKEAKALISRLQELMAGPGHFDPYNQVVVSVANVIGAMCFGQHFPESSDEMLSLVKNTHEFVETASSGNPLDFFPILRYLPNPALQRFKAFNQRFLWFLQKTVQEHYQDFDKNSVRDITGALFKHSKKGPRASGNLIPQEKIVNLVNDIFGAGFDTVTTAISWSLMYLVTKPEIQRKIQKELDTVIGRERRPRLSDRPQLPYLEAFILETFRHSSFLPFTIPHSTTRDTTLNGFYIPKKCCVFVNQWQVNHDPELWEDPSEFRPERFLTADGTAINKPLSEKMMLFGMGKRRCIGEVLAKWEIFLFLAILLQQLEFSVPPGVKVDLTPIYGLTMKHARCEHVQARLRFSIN

[16] = target: Cytochrome P450 2C9 (Homo sapiens, UniProt P11712); experiment: Inhibition of CYP2C9 in human liver microsomes using tolbutamide as substrate measured after 15 mins in presence of NADPH by LC-MS/MS analysis; format: ADME
[17] = target: T2, Cytochrome P450 3A4 (Homo sapiens, UniProt P08684); experiment: Inhibition of CYP3A4 in human liver microsomes using testosterone as substrate measured after 15 mins in presence of NADPH by LC-MS/MS analysis; format: ADME
[18] = target: Voltage-gated inwardly rectifying potassium channel KCNH2 (Homo sapiens, UniProt Q12809); experiment: Inhibition of human ERG by automated patch-clamp assay
[19] = Aqueous solubility of compound in simulated intestinal fluid at pH 7 by HPLC method; format: physicochemical
[20] = Lipophilicity, log D of compound at pH 7.4 by shake flask method; format: physicochemical; conditions: buffer
[21] = Protein binding in rat plasma assessed as unbound fraction; format: ADME, cell-free
[22] = Protein binding in dog plasma assessed as unbound fraction; format: ADME, cell-free, Canis lupus familiaris
[23] = target: T1, Cytochrome P450 1A2; experiment: Induction of CYP1A2 in human hepatocytes up to 50 uM; format: ADME, cell-based, Hepatocyte
Outline: (§2)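 Sandwich-cultured human hepatocytes exposed at concentrations up to 50 μM; induction of CYP1A2, 2B6 and 3A4 assessed.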

[24] = target: T2, Cytochrome P450 3A4; experiment: Induction of CYP3A4 in human hepatocytes up to 50 uM; format: ADME, cell-based, Hepatocyte; outline: as §2
[25] = Stability in mouse plasma assessed as parent compound remaining after 6 hrs; format: ADME, cell-free; conditions: read-out: Stabilty
Outline: (§3)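 Compound incubated in plasma for 6 hours, then percentage of parent compound remaining determined.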

[26] = Stability in Beagle dog plasma assessed as parent compound remaining after 6 hrs; format: ADME, cell-free, Canis lupus familiaris; conditions: read-out: Stabilty; outline: as §3
[27] = Drug metabolism in human liver microsomes assessed as O-deisopropylation; format: ADME, Microsome
[28] = Drug metabolism in human liver microsomes assessed as N-demethylation; format: ADME, Microsome
[29] = Toxicity in Sprague-Dawley rat assessed as effect on clinical sign measured up to 13 weeks; conditions: in vivo, 2184 h
Outline: (§4)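 GLP toxicity studies lasting up to 13 weeks, run in Sprague-Dawley rats and cynomolgus monkeys.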

[30] = Toxicity in Sprague-Dawley rat assessed as effect on food consumption measured up to 13 weeks; conditions: in vivo, 2184 h; outline: as §4
[31] = Toxicity in Sprague-Dawley rat assessed as effect on clinical pathology measured up to 13 weeks; conditions: in vivo, 2184 h; outline: as §4
[32] = Toxicity in cynomolgus monkey assessed as effect on food consumption measured up to 13 weeks; set-up: species or system Macaca fascicularis; conditions: in vivo, 2184 h; outline: as §4
[33] = Toxicity in cynomolgus monkey assessed as change in ECG measured up to 13 weeks; set-up: species or system Macaca fascicularis; conditions: in vivo, 2184 h; outline: as §4
[34] = Toxicity in cynomolgus monkey assessed as effect on clinical pathology measured up to 13 weeks; set-up: species or system Macaca fascicularis; conditions: in vivo, 2184 h; outline: as §4
[35] = Toxicity in cynomolgus monkey assessed as effect on organ weight measured up to 13 weeks; set-up: species or system Macaca fascicularis; conditions: in vivo, 2184 h; outline: as §4
[36] = Toxicity in cynomolgus monkey assessed as effect on gross pathology measured up to 13 weeks; set-up: species or system Macaca fascicularis; conditions: in vivo, 2184 h; outline: as §4
[37] = Toxicity in Sprague-Dawley rat measured up to 13 weeks; conditions: in vivo; outline: as §4
[38] = Toxicity in cynomolgus monkey measured up to 13 weeks; set-up: species or system Macaca fascicularis; conditions: in vivo; outline: as §4
[39] = AUC (infinity) in Sprague-Dawley rat at 50 mg/kg; format: ADME, organism-based; set-up: time infinity, dose 50 mg/kg; conditions: in vivo
Outline: (§5)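 Sprague-Dawley rats and cynomolgus monkeys given compound daily in GLP toxicity studies lasting up to 13 weeks; daily AUCinf taken at the no-observed-adverse-effect dose level of each species.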

[40] = AUC (infinity) in cynomolgus monkey at 100 mg/kg; format: ADME, organism-based, Macaca fascicularis; set-up: time infinity, dose 100 mg/kg; conditions: in vivo; outline: as §5
[41] = Toxicity in cynomolgus monkey assessed as effect on cardiovascular system administered as single dose; set-up: species or system Macaca fascicularis; conditions: in vivo
Outline: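 Single-dose cardiovascular safety study in cynomolgus monkeys.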

[42] = Genotoxicity in Sprague-Dawley rat assessed as clastogenic activity by micronucleus assay; format: toxicity
Outline: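 In vivo micronucleus test in Sprague-Dawley rats; bone marrow scored for micronuclei, clastogenic activity and disruption of the mitotic apparatus.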

[43] = Tmax in human at 10 to 120 mg administered orally using tablet form of sample; format: ADME; conditions: in vivo, po, dose 10-120 mg
Outline: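 Single ascending oral tablet doses from 10 mg up to 120 mg given to healthy volunteers; plasma concentration followed over time after dosing.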

T2 sequence (P08684 whole entry): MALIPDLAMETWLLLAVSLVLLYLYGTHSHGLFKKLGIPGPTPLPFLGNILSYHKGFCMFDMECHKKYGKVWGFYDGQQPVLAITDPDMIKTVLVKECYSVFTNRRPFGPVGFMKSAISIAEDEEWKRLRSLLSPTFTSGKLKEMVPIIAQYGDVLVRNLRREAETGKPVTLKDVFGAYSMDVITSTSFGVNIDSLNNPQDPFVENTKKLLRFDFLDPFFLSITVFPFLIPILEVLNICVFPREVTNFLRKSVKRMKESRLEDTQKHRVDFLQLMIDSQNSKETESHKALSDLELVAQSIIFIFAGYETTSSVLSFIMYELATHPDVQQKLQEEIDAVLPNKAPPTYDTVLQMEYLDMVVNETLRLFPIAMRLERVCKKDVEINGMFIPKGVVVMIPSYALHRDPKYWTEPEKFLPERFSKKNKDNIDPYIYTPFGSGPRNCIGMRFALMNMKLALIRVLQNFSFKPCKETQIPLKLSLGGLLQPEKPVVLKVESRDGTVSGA
Sequence of Cytochrome P450 2C9 (P11712 whole entry): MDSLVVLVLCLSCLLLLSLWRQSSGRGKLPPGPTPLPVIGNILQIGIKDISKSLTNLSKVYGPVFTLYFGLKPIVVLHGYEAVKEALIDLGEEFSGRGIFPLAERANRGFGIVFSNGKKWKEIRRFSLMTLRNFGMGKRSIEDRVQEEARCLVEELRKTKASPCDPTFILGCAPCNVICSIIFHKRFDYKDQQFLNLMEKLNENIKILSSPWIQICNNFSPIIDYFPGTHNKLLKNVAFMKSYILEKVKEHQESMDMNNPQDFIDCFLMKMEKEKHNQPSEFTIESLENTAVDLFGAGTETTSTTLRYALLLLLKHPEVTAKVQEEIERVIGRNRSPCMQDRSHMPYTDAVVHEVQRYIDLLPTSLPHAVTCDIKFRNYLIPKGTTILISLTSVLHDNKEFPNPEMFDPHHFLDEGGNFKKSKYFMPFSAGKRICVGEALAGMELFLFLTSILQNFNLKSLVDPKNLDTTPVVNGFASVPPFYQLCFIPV
Sequence of Voltage-gated inwardly rectifying potassium channel KCNH2 (Q12809 whole entry): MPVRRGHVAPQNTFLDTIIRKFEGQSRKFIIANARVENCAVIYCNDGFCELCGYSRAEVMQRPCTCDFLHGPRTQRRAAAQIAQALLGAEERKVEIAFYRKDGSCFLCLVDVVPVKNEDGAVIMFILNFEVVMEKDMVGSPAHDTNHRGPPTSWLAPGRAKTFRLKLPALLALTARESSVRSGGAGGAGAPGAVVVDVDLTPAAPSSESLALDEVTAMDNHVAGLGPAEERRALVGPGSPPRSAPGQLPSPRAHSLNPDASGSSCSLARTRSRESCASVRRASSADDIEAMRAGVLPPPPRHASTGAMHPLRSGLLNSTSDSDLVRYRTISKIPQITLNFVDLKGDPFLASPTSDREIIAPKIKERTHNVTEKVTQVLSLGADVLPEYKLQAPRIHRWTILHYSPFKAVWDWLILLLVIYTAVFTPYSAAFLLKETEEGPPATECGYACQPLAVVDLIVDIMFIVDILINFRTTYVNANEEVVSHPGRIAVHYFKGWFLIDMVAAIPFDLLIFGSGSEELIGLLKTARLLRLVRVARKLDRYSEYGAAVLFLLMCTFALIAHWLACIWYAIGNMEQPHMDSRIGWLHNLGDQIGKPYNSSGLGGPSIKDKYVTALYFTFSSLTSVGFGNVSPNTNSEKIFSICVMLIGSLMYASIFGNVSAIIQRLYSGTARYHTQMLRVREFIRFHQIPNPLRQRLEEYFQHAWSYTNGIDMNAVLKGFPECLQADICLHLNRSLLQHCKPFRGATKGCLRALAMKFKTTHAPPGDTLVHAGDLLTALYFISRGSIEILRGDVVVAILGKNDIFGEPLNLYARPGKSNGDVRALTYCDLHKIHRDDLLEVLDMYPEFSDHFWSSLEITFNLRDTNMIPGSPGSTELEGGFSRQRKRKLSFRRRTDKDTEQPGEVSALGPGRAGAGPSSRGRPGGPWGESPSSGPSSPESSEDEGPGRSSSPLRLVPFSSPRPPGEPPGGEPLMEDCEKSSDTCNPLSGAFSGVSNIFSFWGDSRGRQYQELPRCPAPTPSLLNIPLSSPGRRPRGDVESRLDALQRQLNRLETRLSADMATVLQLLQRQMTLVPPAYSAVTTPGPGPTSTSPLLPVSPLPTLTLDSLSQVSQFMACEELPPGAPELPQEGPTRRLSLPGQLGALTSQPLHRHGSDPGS

solubility kinetic [1]: > 10 µg/mL | CL [2]: 1% | fraction unbound at 2 µM [3]: 0.059 | solubility kinetic [4]: > 50 µg/mL | half-life [5]: 72 min | CL [6]: 6% | AUC [7]: 1940 ng·h/mL | clearance [8]: 11 mL/min/kg | Vd [9]: 1.2 L/kg | AUC [10]: 2350 ng·h/mL | bioavailability [11]: 32% | clearance [12]: 11 mL/min/kg | half-life [13]: 54 min | Vd [14]: 0.7 L/kg | IC50 [15]: > 25 µM | IC50 [16]: > 25 µM | IC50 [17]: > 25 µM | solubility [19]: 1 µg/mL (≈ 2.3 µM) | logD [20]: 2.92 | fraction unbound [21]: 0.0128 | fraction unbound [22]: 0.113 | Activity [23]: Not Active | Activity [24]: Not Active | remaining at 6 h [25]: > 95% | remaining at 6 h [26]: > 95% | Drug metabolism [27]: Metabolite_Detected | Drug metabolism [28]: Metabolite_Detected | AUC(0-inf) [39]: 376000 ng·h/mL | AUC(0-inf) [40]: 129000 ng·h/mL | Tmax [43]: 54 min
SMILES: Cc1cc(-c2ccnc(Nc3cnn(C)c3)n2)ccc1CNC(=O)N1CC(OC(C)C)C1
IC50 [18]: > 50 µM | Activity [29]: Non-Toxic | Activity [30]: Non-Toxic | Activity [31]: Non-Toxic | Activity [32]: Non-Toxic | Activity [33]: Non-Toxic | Activity [34]: Non-Toxic | Activity [35]: Non-Toxic | Activity [36]: Non-Toxic | NOAEL at 2184 h [37]: 50 mg/kg/day | NOAEL at 2184 h [38]: 100 mg/kg/day | Activity [41]: Non-Toxic | Activity [42]: Non-Toxic

From ChEMBL document CHEMBL4699451, “Discovery of BIIB068: A Selective, Potent, Reversible Bruton's Tyrosine Kinase Inhibitor as an Orally Efficacious Agent for Autoimmune Diseases” (J Med Chem, 2020)
